# Non-standard residues stand in square brackets, D forms with d. Residues, ends and D or L forms follow the SMILES beside them. *: point of attachment. Ala(1-Adamantyl) = N[C@@H](CC12CC3CC(CC(C3)C1)C2)C(=O)O; Sta = CC(C)C[C@H](N)[C@@H](O)CC(=O)O; Adoc = O=C(OC12CC3CC(CC(C3)C1)C2)*; NMeF = CN[C@@H](Cc1ccccc1)C(=O)O; X1 = CC(C)(C)OC(=O)NCCS(=O)(=O)*; αMeF = C[C@](N)(Cc1ccccc1)C(=O)O; Phg = N[C@H](C(=O)O)c1ccccc1; Isovaleryl = CC(C)CC(=O)*; Nle = CCCC[C@H](N)C(=O)O; Nva = CCC[C@H](N)C(=O)O; Cbz = O=C(OCc1ccccc1)*; Boc = CC(C)(C)OC(=O)*; Moc = COC(=O)*
# Tests used:
# [1] = molecular target: T1, Renin (Homo sapiens, UniProt P00797); assay: In vitro inhibitory activity against human plasma renin; assay type: cell-free
# T1 sequence (P00797 whole entry): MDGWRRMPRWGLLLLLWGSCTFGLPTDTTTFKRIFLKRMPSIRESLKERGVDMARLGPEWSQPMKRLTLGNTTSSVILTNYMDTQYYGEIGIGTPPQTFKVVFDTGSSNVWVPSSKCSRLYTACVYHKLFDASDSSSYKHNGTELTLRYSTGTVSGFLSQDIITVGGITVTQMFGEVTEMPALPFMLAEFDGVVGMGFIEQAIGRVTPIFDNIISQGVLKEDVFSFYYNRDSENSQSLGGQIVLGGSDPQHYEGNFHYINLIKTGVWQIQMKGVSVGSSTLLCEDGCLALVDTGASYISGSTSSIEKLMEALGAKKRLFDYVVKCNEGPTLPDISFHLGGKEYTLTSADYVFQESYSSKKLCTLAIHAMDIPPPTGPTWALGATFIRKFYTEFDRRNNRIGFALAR
# [2] = molecular target: T1, Renin; assay: In vitro inhibitory activity against monkey plasma renin; assay type: cell-free, Cercopithecidae; conditions: target entry is the homologue from another species
# [3] = molecular target: T1, Renin; assay: In vitro inhibitory activity against dog plasma renin; assay type: cell-free, Canis lupus familiaris; conditions: target entry is the homologue from another species
# [4] = molecular target: T2, Renin (Rattus norvegicus, UniProt P08424); assay: In vitro inhibitory activity against rat plasma renin; assay type: cell-free
# T2 sequence (P08424 whole entry): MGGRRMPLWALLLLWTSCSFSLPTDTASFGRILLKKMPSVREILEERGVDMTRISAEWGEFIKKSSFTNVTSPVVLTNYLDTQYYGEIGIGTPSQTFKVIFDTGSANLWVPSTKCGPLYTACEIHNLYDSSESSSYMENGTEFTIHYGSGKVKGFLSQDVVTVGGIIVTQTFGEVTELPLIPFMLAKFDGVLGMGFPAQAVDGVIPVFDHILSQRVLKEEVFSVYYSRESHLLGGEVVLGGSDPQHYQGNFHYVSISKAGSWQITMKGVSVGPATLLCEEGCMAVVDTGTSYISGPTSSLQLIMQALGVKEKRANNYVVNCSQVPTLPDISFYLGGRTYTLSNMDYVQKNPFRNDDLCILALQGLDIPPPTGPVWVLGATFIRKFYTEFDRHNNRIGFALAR
# [5] = molecular target: T1, Renin; assay: In vitro inhibitory activity against man (human) plasma renin; assay type: cell-free
# [6] = molecular target: T1, Renin; assay: In vitro inhibitory activity against monkey (Callithrix jacchus) plasma renin; assay type: cell-free; conditions: target entry is the homologue from another species
# Procedure, shortened: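 Pooled plasma from animals whose plasma renin activity was stimulated with furosemide, incubated at 37 °C in pH 7.4 phosphate buffer with phenylmethanesulfonyl fluoride as angiotensinase inhibitor and increasing inhibitor concentrations. Angiotensin I generated was measured by RIA (Haber method). IC50 came from nonlinear logit vs log-concentration regression over five to seven concentrations.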
# [7] = molecular target: T1, Renin; assay: Inhibition of monkey plasma renin activity; assay type: cell-free, Cercopithecidae; conditions: target entry is the homologue from another species
# [8] = molecular target: T2, Renin; assay: Inhibition of rat plasma renin activity
# [9] = molecular target: T1, Renin; assay: Inhibition of dog plasma renin activity; assay type: cell-free, Canis lupus familiaris; conditions: target entry is the homologue from another species
# [10] = molecular target: T1, Renin; assay: Inhibition of man plasma renin activity; assay type: cell-free
Compound,IC50 [1],other results
COC(=O)CC(O)[C@H](CC(C)C)NC(=O)[C@H](C)NC(=O)CC(O)[C@H](CC(C)C)NC(=O)CNC(=O)[C@H](Cc1ccccc1)NC(=O)CC(C)C (stereo not given in full),4700 nM,–
COC(=O)C[C@H](O)[C@H](CC(C)C)NC(=O)[C@H](C)NC(=O)C[C@H](O)[C@H](CC(C)C)NC(=O)[C@@H](NC(=O)[C@H](Cc1c[nH]c2ccccc12)NC(=O)OCc1ccccc1)C(C)C (Cbz-WV[Sta]A[Sta]-OMe),–,IC50 [7]: 25 nM; IC50 [8]: 22 nM; IC50 [9]: 42 nM; IC50 [10]: 150 nM
COC(=O)CC(O)[C@H](CC(C)C)NC(=O)[C@H](C)NC(=O)CC(O)[C@H](CC(C)C)NC(=O)[C@H](Cc1ccccc1)NC(=O)[C@@H](Cc1ccccc1)NC(=O)OC(C)(C)C (stereo not given in full),> 10000 nM,–
COC(=O)C[C@H](O)[C@H](CC(C)C)NC(=O)[C@H](C)NC(=O)C[C@H](O)[C@H](CC(C)C)NC(=O)[C@H](Cc1c[nH]c2ccccc12)NC(=O)[C@H](Cc1c[nH]c2ccccc12)NC(=O)OC(C)(C)C (Boc-WW[Sta]A[Sta]-OMe),–,IC50 [8]: 1000 nM
COC(=O)C[C@H](O)[C@H](CC(C)C)NC(=O)[C@H](C)NC(=O)C[C@H](O)[C@H](CC(C)C)NC(=O)[C@H](Cc1ccccc1)NC(=O)[C@](C)(Cc1ccccc1)NC(=O)OC(C)(C)C (Boc-[αMeF]F[Sta]A[Sta]-OMe),> 10000 nM,–
CCC[C@H](NC(=O)[C@H](Cc1ccccc1)NC(=O)OC)C(=O)N[C@@H](CC(C)C)[C@@H](O)CC(=O)N[C@@H](C)C(=O)N[C@@H](CC(C)C)[C@@H](O)CC(=O)OC (Moc-F[Nva][Sta]A[Sta]-OMe),260 nM,–
COC(=O)C[C@H](O)[C@H](CC(C)C)NC(=O)[C@H](C)NC(=O)C[C@H](O)[C@H](CC(C)C)NC(=O)[C@H](Cc1ccccc1)NC(=O)[C@@H](NC(=O)OC(C)(C)C)c1ccccc1 (Boc-[Phg]F[Sta]A[Sta]-OMe),> 10000 nM,–
COC(=O)C[C@H](O)[C@H](CC(C)C)NC(=O)[C@H](C)NC(=O)C[C@H](O)[C@H](CC(C)C)NC(=O)[C@H](Cc1ccccc1)NC(=O)[C@H](Cc1ccccc1)NC(=O)CC(C)C (Isovaleryl-FF[Sta]A[Sta]-OMe),320 nM,–
COC(=O)CC(O)[C@H](CC(C)C)NC(=O)[C@H](C)NC(=O)CC(O)[C@H](CC(C)C)NC(=O)[C@@H](Cc1ccccc1)NC(=O)[C@H](Cc1ccccc1)NC(=O)OCc1ccccc1 (stereo not given in full),> 10000 nM,–
COC(=O)CC(O)[C@H](CC(C)C)NC(=O)[C@H](C)NC(=O)CC(O)[C@H](CC(C)C)NC(=O)[C@@H](NS(=O)(=O)CCNC(=O)OCc1ccccc1)C(C)C (stereo not given in full),> 10000 nM,–
COC(=O)C[C@H](O)[C@H](CC(C)C)NC(=O)[C@H](C)NC(=O)C[C@H](O)[C@H](CC(C)C)NC(=O)[C@H](Cc1ccccc1)NC(=O)[C@H](Cc1ccccc1)NC(C)=O (Ac-FF[Sta]A[Sta]-OMe),1400 nM,–
COC(=O)C[C@H](O)[C@H](CC(C)C)NC(=O)[C@H](C)NC(=O)C[C@H](O)[C@H](CC(C)C)NC(=O)[C@H](CCCCN)NC(=O)[C@H](Cc1ccccc1)NC(=O)CC(C)C (Isovaleryl-FK[Sta]A[Sta]-OMe),> 10000 nM,–
COC(=O)C[C@H](O)[C@H](CC(C)C)NC(=O)[C@H](C)NC(=O)C[C@H](O)[C@H](CC(C)C)NC(=O)[C@H](Cc1c[nH]cn1)NC(=O)[C@H](CC12CC3CC(CC(C3)C1)C2)NC(=O)OC(C)(C)C (Boc-[Ala(1-Adamantyl)]H[Sta]A[Sta]-OMe),250 nM,IC50 [5]: 250 nM; IC50 [3]: 650 nM; IC50 [4]: 2200 nM
COC(=O)C[C@H](O)[C@H](CC(C)C)NC(=O)[C@H](C)NC(=O)C[C@H](O)[C@H](CC(C)C)NC(=O)[C@H](Cc1ccccc1)NC(=O)[C@H](Cc1ccccc1)NC(=O)OC12CC3CC(CC(C3)C1)C2 (Adoc-FF[Sta]A[Sta]-OMe),3000 nM,–
COC(=O)C[C@H](O)[C@H](CC(C)C)NC(=O)[C@H](C)NC(=O)C[C@H](O)[C@H](CC(C)C)NC(=O)[C@H](Cc1ccccc1)NC(=O)[C@H](Cc1ccccc1)N(C)C(=O)OC(C)(C)C (Boc-[NMeF]F[Sta]A[Sta]-OMe),> 10000 nM,IC50 [5]: 15000 nM; IC50 [2]: 15000 nM; IC50 [4]: 17000 nM
CCCC[C@H](NC(=O)[C@@H](N)Cc1ccccc1)C(=O)N[C@@H](CC(C)C)[C@@H](O)CC(=O)N[C@@H](C)C(=O)N[C@@H](CC(C)C)[C@@H](O)CC(=O)OC (H-F[Nle][Sta]A[Sta]-OMe),7700 nM,–
COC(=O)C[C@H](O)[C@H](CC(C)C)NC(=O)[C@H](C)NC(=O)C[C@H](O)[C@H](CC(C)C)NC(=O)[C@@H]1CCCN1C(=O)[C@H](Cc1ccccc1)NC(=O)OCc1ccccc1 (Cbz-FP[Sta]A[Sta]-OMe),10000 nM,–
COC(=O)C[C@H](O)[C@H](CC(C)C)NC(=O)[C@H](C)NC(=O)C[C@H](O)[C@H](CC(C)C)NC(=O)[C@H](Cc1c[nH]c2ccccc12)NC(=O)[C@H](Cc1ccccc1)NC(=O)OCc1ccccc1 (Cbz-FW[Sta]A[Sta]-OMe),1400 nM,–

# Now from value to compound, other results behind:
IC50 [1],Compound,other results
190 nM,COC(=O)C[C@H](O)[C@H](CC(C)C)NC(=O)[C@H](C)NC(=O)C[C@H](O)[C@H](CC(C)C)NC(=O)[C@H](Cc1ccccc1)NC(=O)[C@H](Cc1ccccc1)NC(=O)OC(C)(C)C,IC50 [2]: 130 nM; IC50 [3]: 76 nM; IC50 [4]: 190 nM
42 nM,CCC[C@H](N[C@@H](CC(C)C)[C@@H](O)CC(=O)N[C@@H](C)C(=O)N[C@@H](CC(C)C)[C@@H](O)CC(=O)OC)C(=O)N[C@@H](Cc1ccccc1)C(=O)NC(=O)CC(C)C,IC50 [5]: 42 nM; IC50 [6]: 30 nM; IC50 [3]: 58 nM; IC50 [4]: 880 nM
75 nM,COC(=O)C[C@H](O)[C@H](CC(C)C)NC(=O)[C@H](C)NC(=O)C[C@H](O)[C@H](CC(C)C)NC(=O)[C@H](CC(C)C)NC(=O)[C@H](Cc1ccccc1)NC(=O)CC(C)C (Isovaleryl-FL[Sta]A[Sta]-OMe),–
30 nM,CCCC[C@H](NC(=O)[C@H](Cc1ccccc1)NC(=O)OC(C)(C)C)C(=O)N[C@@H](CC(C)C)[C@@H](O)CC(=O)N[C@@H](C)C(=O)N[C@@H](CC(C)C)[C@@H](O)CC(=O)O (Boc-F[Nle][Sta]A[Sta]-OH),–
200 nM,COC(=O)CC(O)[C@H](CC(C)C)NC(=O)[C@H](C)NC(=O)CC(O)[C@H](CC(C)C)NC(=O)CCCNC(=O)[C@H](Cc1ccccc1)NC(=O)CC(C)C (stereo not given in full),–
180 nM,COC(=O)C[C@H](O)[C@H](CC(C)C)NC(=O)[C@H](C)NC(=O)C[C@H](O)[C@H](CC(C)C)NC(=O)[C@H](Cc1ccccc1)NC(=O)[C@H](Cc1ccccc1)NS(=O)(=O)CCNC(=O)OC(C)(C)C (X1-FF[Sta]A[Sta]-OMe),–
51 nM,CCC[C@H](NC(=O)[C@H](Cc1ccccc1)NC(=O)OC(C)(C)C)C(=O)N[C@@H](CC(C)C)[C@@H](O)CC(=O)N[C@@H](C)C(=O)N[C@@H](CC(C)C)[C@@H](O)CC(=O)OC (Boc-F[Nva][Sta]A[Sta]-OMe),–
140 nM,COC(=O)C[C@H](O)[C@H](CC(C)C)NC(=O)[C@H](C)NC(=O)C[C@H](O)[C@H](CC(C)C)NC(=O)[C@H](Cc1c[nH]cn1)NC(=O)[C@H](Cc1c[nH]c2ccccc12)NC(=O)OC(C)(C)C (Boc-WH[Sta]A[Sta]-OMe),IC50 [7]: 110 nM; IC50 [8]: 1300 nM; IC50 [10]: 140 nM
